Experimental data published in publication PMC9199876 (Clinical and Translational Science, 2022).
“And” between values parts separate entries of the source, which are not always exact repeats. Identical values can stand only once. Like-named read-outs stand apart in the source and are kept apart here.

Tests used:
[1] = Phase I two-way crossover study: plasma pharmacokinetics of trazpiroben and M23; format: in vivo, humans (healthy adults); conditions: for AUC∞, geometric mean (mean CV%) / C max, geometric mean (geometric CV%) / T max, median (min, max) / t 1/2z, mean (SD): plasma trazpiroben; for AUC∞, geometric mean (mean CV%): n = 12
In short: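 Open-label crossover in healthy adults fasted ≥10 h: a single oral 25 mg capsule, alone or right after a 30-min i.v. infusion of 600 mg rifampin, with ≥7-day washout. Parent and metabolite were measured by LC-MS/MS (range 0.1–50.0 ng/ml; BLOQ set to zero). Noncompartmental analysis used actual sampling times.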

OATP1B1/1B3 [2] = experiment: Clinical DDI: effect of single-dose i.v. rifampin; format: in vivo, humans (healthy adults); conditions: plasma trazpiroben; trazpiroben with rifampin relative to trazpiroben alone
In short: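 Healthy fasted adults (n = 12) in a two-way crossover: an oral 25 mg capsule of test compound alone, or given immediately after 600 mg rifampin i.v. over 30 min. Washout was ≥7 days. Plasma parent and metabolite were assayed by validated LC-MS/MS and analysed noncompartmentally. The ANOVA on log-transformed AUC∞ and Cmax gave the LSM difference (B – A), which was exponentiated to give GMRs with 90% CIs.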

[3] = Safety and tolerability assessment; format: in vivo, humans (healthy adults); conditions: for Number of participants with TEAEs / TEAE: Abdominal pain, upper / TEAE: Cough / TEAE: Dermatitis contact / TEAE: Gastrointestinal disorders / TEAE: Headache / TEAE: Nasal congestion / TEAE: Nervous system disorders / TEAE: Respiratory, thoracic, and mediastinal disorders / TEAE: Sensory disturbance / TEAE: Sinus congestion / TEAE: Skin and subcutaneous tissue disorders / TEAE: Sneezing: n = 12
In short: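 Twelve healthy adults received a single oral 25 mg dose with and without i.v. rifampin 600 mg in crossover. TEAEs were monitored throughout. Vital signs and triplicate 12-lead ECGs were taken at screening (day −28 to −2), predose, and 1, 2, 4, 8 and 48 h post dose in each period. Serum chemistry, hematology and urinalysis were also run. Follow-up included a full physical exam, vital signs and ECG.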

[4] = oral administration, rats; cited from earlier work
[5] = oral administration, dogs; cited from earlier work
[6] = tested on: cytosolic NADPH-dependent reductases; conditions: in vitro; cited from earlier work
CYP3A4 [7] = conditions: in vitro; cited from earlier work
CYP2C8 [8] = conditions: in vitro; cited from earlier work
[9] = ref data on file, cited from earlier work
[10] = preclinical; cited from earlier work
CYP1A2 = conditions: in vitro, clinically relevant dose (0.06 μM); cited from earlier work
CYP2B6 = conditions: in vitro, clinically relevant dose (0.06 μM); cited from earlier work
CYP2C8 [11] = conditions: in vitro, clinically relevant dose (0.06 μM); cited from earlier work
CYP2C9 = conditions: in vitro, clinically relevant dose (0.06 μM); cited from earlier work
CYP2C19 = conditions: in vitro, clinically relevant dose (0.06 μM); cited from earlier work
CYP2D6 = conditions: in vitro, clinically relevant dose (0.06 μM); cited from earlier work
CYP3A = conditions: in vitro, clinically relevant dose (0.06 μM); cited from earlier work
CYP isoforms = conditions: in vitro, clinically relevant dose (0.06 μM); cited from earlier work
CYP3A4 [12] = conditions: phase I DDI studies; cited from earlier work
[13] = cited from earlier work
[14] = single and multiple doses, healthy men and women; cited from earlier work
[15] = healthy Japanese individuals; cited from earlier work
p-glycoprotein (P-gp) = conditions: in vitro; cited from earlier work
OATP1B1/1B3 [16] = conditions: in vitro; cited from earlier work
[17] = tested on: breast cancer resistance protein (BCRP); conditions: in vitro; cited from earlier work
MATE1 [18] = conditions: in vitro; cited from earlier work
MATE2-K [19] = conditions: in vitro; cited from earlier work
OAT1 [20] = conditions: in vitro; cited from earlier work
OAT3 [21] = conditions: in vitro; cited from earlier work
OCT2 [22] = conditions: in vitro; cited from earlier work
BCRP = conditions: at a clinically relevant dose; cited from earlier work
bile salt export pump = conditions: at a clinically relevant dose; cited from earlier work
MATE1 [23] = conditions: at a clinically relevant dose; cited from earlier work
MATE2-K [24] = conditions: at a clinically relevant dose; cited from earlier work
OAT1 [25] = conditions: at a clinically relevant dose; cited from earlier work
OAT3 [26] = conditions: at a clinically relevant dose; cited from earlier work
OCT2 [27] = conditions: at a clinically relevant dose; cited from earlier work
OATP1B1/1B3 [28] = conditions: at a clinically relevant dose; cited from earlier work
[29] = phase II, 51 patients with idiopathic or diabetic gastroparesis; cited from earlier work
[30] = trazpiroben 25 mg + rifampin 600 mg i.v.
[31] = trazpiroben 25 mg + rifampin 600 mg
[32] = fasted rats, oral radiolabeled trazpiroben, after 24 h

O=C(O)c1cccc(CN2CN(C3CCCCC3)C3(CCN(CCCC(=O)c4ccccc4)CC3)C2=O)c1 [trazpiroben, Trazpiroben]
participants with detectable levels of plasma trazpiroben ([1]; 0.5 h, co-administered with rifampin): all participants
participants with detectable levels of plasma trazpiroben ([1]; 0.5 h after trazpiroben alone): 92%
participants with detectable levels of plasma trazpiroben ([1]; 12 h after trazpiroben alone): 92%
participants with detectable levels of plasma trazpiroben ([1]; 16 h after trazpiroben alone): 42%
participants with detectable levels of plasma trazpiroben ([1]; 16 h post dose, trazpiroben + rifampin): 83%
AUC∞, geometric mean (mean CV%) ([1]; single oral trazpiroben 25 mg alone): 32.7 ng*h/ml and 32.68 (23.9) ng*h/ml
C max, geometric mean (geometric CV%) [1, 30]: 89.62 (68.6) ng/ml
T max, median (min, max) [1, 30]: 1.002 (0.49, 2.00) h
t 1/2z, mean (SD) [1, 30]: 2.028 ± 0.3449 h
C max, geometric mean (geometric CV%) ([1]; trazpiroben 25 mg alone): 14.37 (38.7) ng/ml
T max, median (min, max) ([1]; trazpiroben 25 mg alone): 1.037 (0.50, 2.00) h
t 1/2z, mean (SD) ([1]; trazpiroben 25 mg alone): 4.229 ± 3.7897 h
AUC∞, geometric mean (mean CV%) ([1]; trazpiroben 25 mg oral + rifampin 600 mg i.v.): 168.5 (49.9) ng*h/ml
CL/F, geometric mean (geometric CV%) [1, 30]: 148.4 (49.9) L/h
V z/F, geometric mean (geometric CV%) [1, 30]: 428.1 (49.9) L
CL/F, geometric mean (geometric CV%) ([1]; trazpiroben 25 mg alone): 765.1 (23.9) L/h
V z/F, geometric mean (geometric CV%) ([1]; trazpiroben 25 mg alone): 3469 (70.7) L
AUC∞ geometric mean ratio (90% CI) (OATP1B1/1B3 [2]): 5.16 (4.25–6.25) fold
C max geometric mean ratio (90% CI) (OATP1B1/1B3 [2]): 6.24 (4.62–8.42) fold
serum chemistry, hematology, urinalysis, vital signs, and ECG results ([3]; all participants, throughout the study): remained within normal limits
AE relating to QT prolongation ([3]; current study): no clinically relevant AE relating to QT prolongation
Number of participants with TEAEs ([3]; overall (both treatments)): 6 (50) n (%)
TEAE: Abdominal pain, upper ([3]; overall (both treatments)): 1 (8) n (%)
TEAE: Cough ([3]; overall (both treatments)): 1 (8) n (%)
TEAE: Dermatitis contact ([3]; overall (both treatments)): 1 (8) n (%)
TEAE: Gastrointestinal disorders ([3]; overall (both treatments)): 1 (8) n (%)
TEAE: Headache ([3]; overall (both treatments)): 2 (17) n (%)
TEAE: Nasal congestion ([3]; overall (both treatments)): 1 (8) n (%)
TEAE: Nervous system disorders ([3]; overall (both treatments)): 3 (25) n (%)
TEAE: Respiratory, thoracic, and mediastinal disorders ([3]; overall (both treatments)): 2 (17) n (%)
TEAE: Sensory disturbance ([3]; overall (both treatments)): 1 (8) n (%)
TEAE: Sinus congestion ([3]; overall (both treatments)): 1 (8) n (%)
TEAE: Skin and subcutaneous tissue disorders ([3]; overall (both treatments)): 1 (8) n (%)
TEAE: Sneezing ([3]; overall (both treatments)): 1 (8) n (%)
tolerability ([3]; single agent or in combination with rifampin, healthy participants): well‐tolerated
Number of participants with TEAEs [3, 31]: 2 (17) n (%)
TEAE: Abdominal pain, upper [3, 31]: 0 (0) n (%)
TEAE: Cough [3, 31]: 1 (8) n (%)
TEAE: Dermatitis contact [3, 31]: 0 (0) n (%)
TEAE: Gastrointestinal disorders [3, 31]: 0 (0) n (%)
TEAE: Headache [3, 31]: 1 (8) n (%)
TEAE: Nasal congestion [3, 31]: 1 (8) n (%)
TEAE: Nervous system disorders [3, 31]: 1 (8) n (%)
TEAE: Respiratory, thoracic, and mediastinal disorders [3, 31]: 1 (8) n (%)
TEAE: Sensory disturbance [3, 31]: 0 (0) n (%)
TEAE: Sinus congestion [3, 31]: 0 (0) n (%)
TEAE: Skin and subcutaneous tissue disorders [3, 31]: 0 (0) n (%)
TEAE: Sneezing [3, 31]: 0 (0) n (%)
Number of participants with TEAEs ([3]; trazpiroben 25 mg alone): 6 (50) n (%)
TEAE: Abdominal pain, upper ([3]; trazpiroben 25 mg alone): 1 (8) n (%)
TEAE: Cough ([3]; trazpiroben 25 mg alone): 0 (0) n (%)
TEAE: Dermatitis contact ([3]; trazpiroben 25 mg alone): 1 (8) n (%)
TEAE: Gastrointestinal disorders ([3]; trazpiroben 25 mg alone): 1 (8) n (%)
TEAE: Headache ([3]; trazpiroben 25 mg alone): 2 (17) n (%)
TEAE: Nasal congestion ([3]; trazpiroben 25 mg alone): 0 (0) n (%)
TEAE: Nervous system disorders ([3]; trazpiroben 25 mg alone): 3 (25) n (%)
TEAE: Respiratory, thoracic, and mediastinal disorders ([3]; trazpiroben 25 mg alone): 1 (8) n (%)
TEAE: Sensory disturbance ([3]; trazpiroben 25 mg alone): 1 (8) n (%)
TEAE: Sinus congestion ([3]; trazpiroben 25 mg alone): 1 (8) n (%)
TEAE: Skin and subcutaneous tissue disorders ([3]; trazpiroben 25 mg alone): 1 (8) n (%)
TEAE: Sneezing ([3]; trazpiroben 25 mg alone): 1 (8) n (%)
participants reporting contact dermatitis ([3]; trazpiroben alone): 8%
participants reporting headache ([3]; trazpiroben alone): 17%
participants reporting sensory disturbance ([3]; trazpiroben alone): 8%
participants reporting sinus congestion ([3]; trazpiroben alone): 8%
participants reporting upper abdominal pain ([3]; trazpiroben alone): 8%
severity of TEAEs ([3]; whole study): mild
number of TEAEs recorded ([3]; whole study, 12 participants): 10
deaths, serious AEs, discontinuations due to an AE ([3]; whole study, trazpiroben alone and with rifampin): no deaths, serious AEs, or discontinuations due to an AE
absolute bioavailability [4]: ~ 20%
absolute bioavailability [5]: ~ 20%
share of metabolism via non-CYP cytosolic NADPH-dependent reductases (to M23) [6]: 56.7%
share of metabolism via CYP3A4 (CYP3A4 [7]): 25.8%
share of metabolism via CYP2C8 (CYP2C8 [8]): 11.8%
dosed radioactivity excreted in bile ([9]; bile duct cannulated rats): ~ 86%
dosed radioactivity excreted in feces ([9]; bile duct cannulated rats): 11%
dosed radioactivity excreted in urine ([9]; bile duct cannulated rats): 5%
dosed radioactivity excreted in feces [9, 32]: ~ 94%
dosed radioactivity excreted in urine [9, 32]: 6%
accumulation after repeated doses [10]: minor accumulation
increase of plasma concentrations with dose [10]: dose‐proportional manner
inhibition of CYP1A2 (CYP1A2): does not inhibit
inhibition of CYP2B6 (CYP2B6): does not inhibit
inhibition of CYP2C8 (CYP2C8 [11]): does not inhibit
inhibition of CYP2C9 (CYP2C9): does not inhibit
inhibition of CYP2C19 (CYP2C19): does not inhibit
inhibition of CYP2D6 (CYP2D6): does not inhibit
inhibition of CYP3A (CYP3A): does not inhibit
induction of CYP isoforms (CYP isoforms): does not induce
sensitivity to CYP3A4 inhibition (CYP3A4 [12]): relatively insensitive
accumulation index ([13]; 50 mg twice daily for 5 days): 1.9
accumulation index ([13]; 100 mg twice daily for 5 days): 1.4
time to maximum concentration [T max] ([13]; AT-01C study, healthy men and women): ~ 1.1 h
mean half-life ([13]; AT-01C study): 4 h
mean apparent oral clearance ([13]; across single-dose groups of 25–300 mg): 600 to 800 L/h
tolerability [14]: well‐tolerated
tolerability [15]: well‐tolerated
substrate of p-glycoprotein (P-gp) (p-glycoprotein (P-gp)): substrate
substrate of OATP1B1/1B3 (OATP1B1/1B3 [16]): substrate
substrate of BCRP [17]: not a substrate
substrate of MATE1 (MATE1 [18]): not a substrate
substrate of MATE2-K (MATE2-K [19]): not a substrate
substrate of OAT1 (OAT1 [20]): not a substrate
substrate of OAT3 (OAT3 [21]): not a substrate
substrate of OCT2 (OCT2 [22]): not a substrate
inhibitor of BCRP (BCRP): not an inhibitor
inhibitor of bile salt export pump (bile salt export pump): not an inhibitor
inhibitor of MATE1 (MATE1 [23]): not an inhibitor
inhibitor of MATE2-K (MATE2-K [24]): not an inhibitor
inhibitor of OAT1 (OAT1 [25]): not an inhibitor
inhibitor of OAT3 (OAT3 [26]): not an inhibitor
inhibitor of OCT2 (OCT2 [27]): not an inhibitor
inhibitor of OATP1B1/1B3 (OATP1B1/1B3 [28]): not an inhibitor
safety signals [29]: did not identify any safety signals
